Screening data: PubChem, several laboratories
Hits are enriched below; roughly 3.7% of the tested compounds scored in any of these assays.
Dynein cargo inh – blocks dynein driven cargo transport along microtubules. 3617.4 mouse cells, GR-EGFP nuclear translocation imaging; test concentration mostly 20 µM; stimulated with dexamethasone, 1 µM; active compounds read low. z-score, hits read low. 0.47% of 220,000 active;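 active = plate z-score of nuclear minus cytoplasmic receptor signal below a set negative limit, without overly bright fluorescence or cell loss, cut at about -3.5 in these data, passing the limit was not always enough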;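 note: z-score of nuclear minus cytoplasmic ring GR-EGFP intensity difference per well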
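medium = tetracycline-free induction medium containing charcoal-stripped FBS | also added = 1.0 µM final dexamethasone stimulus | schedule = 48 h induction, 1 h compound, 30 min dex at 37 °C | technique = fixed, Hoechst-stained cells imaged at 10x for EGFP | measure = GR-EGFP nuclear translocation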
MDM2 E3 inh – inhibitors of human Mdm2 E3 ubiquitin ligase | cell-based MDM2 ubiquitination luciferase reporter, 2 h; 0 = plate control, 100 = twice control, blank-subtracted | AID 1230 | Q00987 | 0.11% of 210,000 active | signal enhancement, % at 5 µM;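 active = signal enhancement of 30% or more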;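 note: luminescence tracks abundance of the self-degrading MDM2-luciferase fusion protein; higher signal means inhibition of MDM2 E3 ligase activity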
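Assay system: stable mammalian line carrying autodegrading MDM2–luciferase fusion reporter; amount: 2000 cells seeded into each well; buffer or medium: DMEM; benchmarks: plate control and blank wells; signal: luciferase luminescence; timing: 2 h compound exposure at 37 °C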
Mdm2 MdmX PPI – inhibitors of human Mdm2/MdmX interaction; O15151+Q00987; SaOS-2 split-luciferase Mdm2/MdmX complementation, luminescence; inhibition, % at 8 µM; 3% of 330,000 active; AID 485346;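 active = inhibition of at least 50% at 8 µM in the primary screen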
Target sequence (O15151 whole entry, looked up): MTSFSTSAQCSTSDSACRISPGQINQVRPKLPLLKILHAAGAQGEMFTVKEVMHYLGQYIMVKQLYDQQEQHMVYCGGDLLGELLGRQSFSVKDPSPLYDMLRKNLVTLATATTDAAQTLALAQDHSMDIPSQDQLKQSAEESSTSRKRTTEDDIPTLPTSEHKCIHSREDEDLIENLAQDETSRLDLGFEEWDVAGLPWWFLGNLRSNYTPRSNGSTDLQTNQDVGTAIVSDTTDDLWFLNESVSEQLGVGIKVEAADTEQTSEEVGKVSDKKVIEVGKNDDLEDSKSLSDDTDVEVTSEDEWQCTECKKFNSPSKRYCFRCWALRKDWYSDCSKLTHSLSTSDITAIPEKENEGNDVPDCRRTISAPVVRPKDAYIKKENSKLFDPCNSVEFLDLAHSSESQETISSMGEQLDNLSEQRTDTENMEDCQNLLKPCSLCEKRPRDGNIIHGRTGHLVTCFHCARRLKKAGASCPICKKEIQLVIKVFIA
Target sequence (Q00987 whole entry, looked up): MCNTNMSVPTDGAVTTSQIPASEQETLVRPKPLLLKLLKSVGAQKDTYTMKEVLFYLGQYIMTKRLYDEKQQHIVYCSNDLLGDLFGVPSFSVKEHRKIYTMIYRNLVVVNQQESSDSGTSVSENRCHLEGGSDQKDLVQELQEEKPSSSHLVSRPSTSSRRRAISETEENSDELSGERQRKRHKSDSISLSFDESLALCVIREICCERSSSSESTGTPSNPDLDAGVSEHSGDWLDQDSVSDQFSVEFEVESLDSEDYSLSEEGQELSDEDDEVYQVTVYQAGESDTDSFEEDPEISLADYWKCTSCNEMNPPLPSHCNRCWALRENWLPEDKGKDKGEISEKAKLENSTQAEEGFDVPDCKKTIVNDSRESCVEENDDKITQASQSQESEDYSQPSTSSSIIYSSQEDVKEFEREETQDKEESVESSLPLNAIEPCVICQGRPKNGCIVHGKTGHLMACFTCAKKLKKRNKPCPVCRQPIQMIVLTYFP
Beta2AR agonist – activates human beta-2 adrenergic receptor causing internalization | 0.43% of 340,000 active | response, % (concentration not given with the values) | Am2.2-beta2AR cells, FAP receptor internalization, flow cytometry;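 active = response above a set limit, near 3 SD of response in nonfluorescent compounds, cut at about 42% in these data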
UPR XBP1 act – activators of adaptive arm of unfolded protein response (XBP1); activation, % at 20 µM; CHO-XBP1 luciferase reporter, IRE1-XBP1 UPR activation, luminescence; percent of tunicamycin response, DMSO as zero; 0.33% of 330,000 active;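 active = versus positive control, 20 µM dose yields 30% or more activation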
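Material – CHO cell line with stable XBP1 luciferase reporter · Buffer or medium – F12 plus 10% FBS · Compound – single point, 20 µM final compound, 1% DMSO · Schedule – 16-18 h cell attachment at 37 °C, then 6 h compound exposure · Signal – Steady-Glo luminescence read · Benchmarks – high control tunicamycin 10 µg/mL final, low control DMSO vehicle only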
CHOP UPR activ – activators of apoptotic arm of unfolded protein response (CHOP) | CHO-CHOP luciferase reporter, UPR activation, luminescence; percent of tunicamycin response over DMSO baseline | activation, % at 10 µM | 0.34% of 330,000 active;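 active = at 10 µM dose, activation of 40% or more, normalized to positive control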
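Test system: CHO CHOP reporter cells. Input: 500 CHO-CHOP cells per well. Medium: F12 with 10% FBS. Technique: luciferase luminescence. Measure: percent activation relative to tunicamycin control. Dosing: 10 µM compound, 0.5% DMSO. Timing: 16-18 h cell attachment, then 6 h compound exposure, 37 °C.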
CHOP UPR conf – apoptotic UPR (CHOP) activation, confirmed | 64% of 1,000 active | CHO-CHOP cells, CHOP-luciferase reporter luminescence; percent of tunicamycin response, DMSO as zero | AID 463112 | shares compounds with CHOP UPR activ | activation, % at 10 µM; in the data active = activation above about 33%
UPR XBP1 confirm – confirmation of adaptive unfolded protein response (XBP1) activators | shares compounds with UPR XBP1 act | CHO-XBP1 IRE1-XBP1 luciferase reporter, luminescence | activation, % at 20 µM | 63% of 1,000 active;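 active = reporter signal at least 30% of the positive control's activation in two or more of four replicate wells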
Mdm2 MdmX conf – human Mdm2/MdmX binding inhibition, confirmed. shares compounds with Mdm2 MdmX PPI. luminescent assay. inhibition, % at 8 µM. 55% of 10,000 active. AID 489028; in the data active = inhibition above about 40%
Full FLuc ctr – counter-screen for Mdm2/MdmX inhibitors: full-length luciferase. shares compounds with Mdm2 MdmX PPI. SaOS-2 full-length luciferase counterscreen, luminescence. inhibition, % at 8 µM. 77% of 6,200 active;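 active = mean inhibition at 8 µM reaching about 37%, which flags the compound as non-specific, limit read from the data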;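 note: p53-null SaOS-2 cells with luciferase driven by a doxycycline-inducible promoter; compound on cells about two nights before reading with doxycycline added after day one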
A number is an active result; - = inactive; . = not tested or not shown.

SMILES | Dynein cargo inh | MDM2 E3 inh | Mdm2 MdmX PPI | Beta2AR agonist | UPR XBP1 act | CHOP UPR activ | CHOP UPR conf | Mdm2 MdmX conf | Full FLuc ctr | others
O=C1c2cccc3c([N+](=O)[O-])ccc(c23)C(=O)N1CCc1ccccn1 | - | - | 95.6 | - | - | 57.7 | - | - | .
C=CCC[C@H](Cc1ccc(F)cc1)C(=O)OC[C@@H](Cc1c[nH]c2ccccc12)NC(=O)[C@@H](CC=C)CC(=O)NCCO | . | . | - | - | - | - | . | . | .
CCCCC1CCC(C(=O)N(CCCC)c2c(N)n(CCCC)c(=O)[nH]c2=O)CC1 (stereo unspecified) | . | . | 98.9 | - | - | 115.0 | 35.0 | - | .
COc1ccc(CC2=CC(=O)c3ccccc3C2=O)cc1 | . | . | 54.8 | 56.5 | - | 187.1 | 190.9 | - | .
O=C(Cc1csc(-c2ccccc2)n1)NCC(=O)Nc1ccc(F)c(F)c1F | . | . | - | - | - | - | . | . | .
Cc1nn(-c2ccccc2)nc1C(=O)Nc1nnc(C(F)(F)F)s1 | - | - | - | - | - | - | . | . | .
COc1ccc([N+](=O)[O-])cc1NS(=O)(=O)c1cccc(C(=O)O)c1 | - | - | - | - | - | - | . | . | .
OCC1OC(c2ccccc2)OC2COC(c3ccccc3)OC12 (stereo unspecified) | . | . | . | - | . | . | . | . | .
CCc1cccc2sc(N3CCN(C(=O)c4ccc([N+](=O)[O-])o4)CC3)nc12 | . | . | 93.8 | - | - | 157.4 | 140.9 | 75.2 | 46.4
CCN1CCN(Cc2ccc(NC(=O)c3ccc(C)c(NC(=O)c4ccc5n[nH]nc5c4)c3)cc2C(F)(F)F)CC1 | - | - | - | - | - | - | . | . | .
O=[N+]([O-])c1cc(S(=O)(=O)C(F)(F)F)ccc1Sc1nc2ccccc2[nH]1 | - | - | 56.8 | - | - | 42.9 | - | - | .
Cc1cc(C)nc(NC(=O)/C=C/c2ccccc2Cl)n1 | - | - | - | - | - | - | . | . | .
CN(C)c1ccc(/C=N/NC(=O)c2ccc3c(c2)OCO3)cc1 | . | . | - | - | - | - | . | . | .
CCOC(=O)N1CCN(Cc2ccc(O)c3ncccc23)CC1 | - | - | 50.2 | . | - | 62.1 | 77.7 | - | .
COCc1cc(C)nc(OCC(=O)N/N=C/c2ccc(-c3cc([N+](=O)[O-])ccc3Cl)o2)c1C#N | - | - | 68.9 | - | 342.1 | 53.1 | 70.5 | - | . | UPR XBP1 confirm=276.9
Cc1nn(-c2ccccc2)c(C)c1/C=N/NC(=O)CSc1nc2ccccc2c(=O)n1-c1ccc(Br)cc1 | - | - | 74.2 | - | 69.0 | 251.7 | 59.5 | 65.2 | 74.2 | UPR XBP1 confirm=111.3
CCn1c(-c2ccccc2)c(C(=O)CCl)c2ccccc21 | - | - | 98.3 | - | - | 76.5 | 109.6 | - | .
COC(=O)N/N=C(\C)c1ccc(C)c([N+](=O)[O-])c1 | - | . | - | - | - | - | . | . | .
CC(=O)Oc1ccccc1N(C(C)=O)S(=O)(=O)c1ccc2ccccc2c1 | - | - | - | - | - | - | . | . | .
O=C(CCN1C(=O)/C(=C\c2ccccc2F)SC1=S)N1CCCCC1 | . | . | 93.2 | - | - | 43.5 | 37.3 | 67.0 | 104.6
Oc1ccc(CN2CCC(Cc3ccccc3)CC2)c2cccnc12 | - | - | 72.8 | . | 39.2 | 384.6 | 254.4 | 68.7 | 69.4 | UPR XBP1 confirm=30.7
O=c1/c(=C/c2ccc(O)cc2)sc2nc3cc(Br)cnc3n12 | - | - | 57.9 | . | 78.8 | 63.1 | - | - | 39.5 | UPR XBP1 confirm=-
COc1cc(C(=O)Nc2nc(-c3ccc(Cl)cc3)c(C)s2)ccc1OCC(=O)Nc1ccc(F)cc1 | - | - | 77.9 | - | 99.3 | 126.7 | 70.5 | 65.8 | 70.7 | UPR XBP1 confirm=109.4
C[C@@H](CSc1ccccc1)CN1CC[C@H](O)CCC1=O | . | . | - | - | - | - | . | . | .
Cn1nnnc1Sc1ncnc2scc(-c3ccc([N+](=O)[O-])cc3)c12 | . | . | 98.9 | - | - | 92.6 | 104.7 | 99.5 | 50.3
SMILES | Dynein cargo inh | MDM2 E3 inh | Mdm2 MdmX PPI | Beta2AR agonist | UPR XBP1 act | CHOP UPR activ | CHOP UPR conf | Mdm2 MdmX conf | Full FLuc ctr | others
CCOC(=O)c1ccc(NC(=O)CC2Sc3ncnn3C2=O)cc1 (stereo unspecified) | - | - | - | - | - | - | . | . | .
Cc1cccnc1NC(=O)CNC(=O)COc1ccccc1 | . | . | - | - | - | - | . | . | .
COc1ccc2c(CC(=O)Nc3nc(C)cs3)coc2c1 | - | - | - | - | - | - | . | . | .
Cc1cc(C)c2c(c1)/C(=c1/sc3n(c1=O)CN(c1ccccc1)CN=3)C(=O)N2 | - | - | 56.9 | - | 189.7 | 102.0 | 83.0 | - | . | UPR XBP1 confirm=168.5
Oc1ccc(CN2CCN(c3ccccc3)CC2)c2cccnc12 | - | - | 78.3 | - | - | 67.2 | 50.1 | 65.5 | 66.7
Cc1ccc(-n2sc3ccccc3c2=O)cc1 | - | - | - | - | - | - | . | . | .
COC(=O)c1ccc(COc2ccccc2/C=C(\C#N)C(=O)Nc2c(C)cccc2C)cc1 | - | - | 93.4 | - | 65.3 | 127.8 | 85.3 | 52.9 | 41.8 | UPR XBP1 confirm=65.0
COC(=O)c1cc(-c2ccc(Br)cc2)on1 | - | - | - | - | - | - | . | . | .
COc1ccc(C2c3[nH]c4ccccc4c3C[C@H]3C(=O)N(C4CCN(Cc5ccccc5)CC4)CC(=O)N23)cc1OC (stereo partly specified) | . | . | - | - | - | - | . | . | .
O=S(=O)(CCSc1nc2ccccc2s1)c1nc2ccccc2s1 | - | - | 99.2 | - | - | 108.2 | 153.5 | 83.2 | 54.7
Cn1cc(/C=C/c2cc[n+](C)cc2)c2cc(F)ccc21 | . | . | . | - | . | . | . | . | .
Oc1ccc(CN2CCc3ccccc3C2)c2cccnc12 | - | - | 51.1 | - | - | 103.5 | 102.1 | 77.7 | -
CC(C)c1ccc(NC(=S)NNC(=O)c2cccs2)cc1 | - | - | - | - | - | - | . | . | .
CC1Cc2ccccc2N1C(=O)C(C)n1cc(C(F)(F)F)cc(Cl)c1=O (stereo unspecified) | . | . | - | - | - | - | . | . | .
CC(=O)Nc1nnc(SCC(=O)Nc2ccc3c(c2)OCCO3)s1 | . | . | - | - | - | - | . | . | .
Cc1ccc(Nc2nnc(SCC(=O)NCC3CCCO3)s2)cc1C (stereo unspecified) | . | . | - | - | - | - | . | . | .
